Where a SMILES comes first, the peptide text is derived from it. [ ]: non-standard residue; d: D form. The star is where a group is joined. Propanoyl(3-(4-F-phenyl)) = O=C(CCc1ccc(F)cc1)*; Propanoyl(3-(4-Cl-Ph)) = O=C(CCc1ccc(Cl)cc1)*; dPhe(4-Cl) = N[C@H](Cc1ccc(Cl)cc1)C(=O)O; Desaminotyrosyl = O=C(CCc1ccc(O)cc1)*; d1Nal = N[C@H](Cc1cccc2ccccc12)C(=O)O; d2Nal = N[C@H](Cc1ccc2ccccc2c1)C(=O)O; Lys(iPr) = CC(C)NCCCC[C@H](N)C(=O)O; NMeY = CN[C@@H](Cc1ccc(O)cc1)C(=O)O; d3Pal = N[C@H](Cc1cccnc1)C(=O)O; pGlu = O=C1CC[C@@H](C(=O)O)N1; Nicotinoyl = O=C(c1cccnc1)*; X1 = O=C(Cc1ccc(O)cc1)*
Each compound was assayed against T1, Gonadotropin-releasing hormone receptor (Rattus norvegicus, UniProt P30969) (assay: Inhibition of the in vitro binding of [125I]-labeled leuprolide to the rat pituitary luteinizing hormone releasing hormone (LHRH) receptor.).
T1 sequence (P30969 whole entry): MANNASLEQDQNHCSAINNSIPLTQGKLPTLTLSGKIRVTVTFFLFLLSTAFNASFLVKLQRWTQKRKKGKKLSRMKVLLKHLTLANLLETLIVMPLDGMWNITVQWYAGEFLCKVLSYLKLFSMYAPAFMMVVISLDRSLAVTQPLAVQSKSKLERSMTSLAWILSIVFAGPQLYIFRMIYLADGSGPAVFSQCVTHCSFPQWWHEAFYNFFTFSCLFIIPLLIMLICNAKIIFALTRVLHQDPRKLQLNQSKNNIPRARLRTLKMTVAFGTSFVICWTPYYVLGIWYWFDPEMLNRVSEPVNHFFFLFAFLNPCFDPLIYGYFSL
How it was run: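 Rat pituitary LHRH receptor binding with 125I-labeled leuprolide as radioligand. pKI is the negative log of the analogue concentration inhibiting 50% of tracer binding. Compounds tested as TFA salts.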

Row | Compound | Ki
1 | CCNC(=O)[C@H]1CCCN1C(=O)[C@H](CCCN=C(N)N)NC(=O)[C@H](CC(C)C)NC(=O)[C@@H](Cc1c[nH]c2ccccc12)NC(=O)[C@H](Cc1ccc(O)cc1)NC(=O)[C@@H]1CCCN1C(=O)[C@H](Cc1c[nH]c2ccccc12)NC(=O)CCc1ccc(F)cc1 | 0.832 nM
2 | CC(=O)N[C@H](Cc1ccc2ccccc2c1)C(=O)N[C@H](Cc1ccc(Cl)cc1)C(=O)N[C@H](Cc1cccnc1)C(=O)N[C@@H](CO)C(=O)N(C)[C@@H](Cc1ccc(O)cc1)C(=O)N[C@H](CCCCNC(=O)c1cccnc1)C(=O)N[C@@H](CC(C)C)C(=O)N[C@@H](CCCCNC(C)C)C(=O)N1CCC[C@H]1C(=O)N[C@H](C)C(N)=O (Ac-[d2Nal][dPhe(4-Cl)][d3Pal]S[NMeY][dK](Nicotinoyl)L[Lys(iPr)]P[dA]-NH2) | 0.032 nM
3 | CCNC(=O)[C@@H]1CCCN1C(=O)[C@H](CCCN=C(N)N)NC(=O)[C@H](CC(C)C)NC(=O)[C@@H](Cc1c[nH]c2ccccc12)NC(=O)[C@H](Cc1ccc(O)cc1)NC(=O)[C@H](CO)NC(=O)[C@H](Cc1c[nH]c2ccccc12)NC(=O)CCc1ccc(O)cc1 (Desaminotyrosyl-WSY[dW]LRP-NHEt) | 0.085 nM
4 | CCNC(=O)[C@@H]1CCCN1C(=O)[C@H](CCCN=C(N)N)NC(=O)[C@H](CC(C)C)NC(=O)[C@@H](Cc1c[nH]c2ccccc12)NC(=O)[C@H](Cc1ccc(O)cc1)NC(=O)[C@H](CO)NC(=O)[C@H](Cc1c[nH]c2ccccc12)NC(=O)Cc1ccc(O)cc1 (X1-WSY[dW]LRP-NHEt) | 0.813 nM
5 | CCNC(=O)[C@@H]1CCCN1C(=O)[C@H](CCCN=C(N)N)NC(=O)[C@H](CC(C)C)NC(=O)[C@@H](Cc1c[nH]c2ccccc12)NC(=O)[C@H](Cc1ccc(O)cc1)NC(=O)[C@H](CO)NC(=O)[C@H](Cc1c[nH]c2ccccc12)NC(=O)[C@H](Cc1ccccc1)NC(=O)[C@@H]1CCC(=O)N1 ([pGlu]FWSY[dW]LRP-NHEt) | 0.025 nM
6 | CCNC(=O)[C@@H]1CCCN1C(=O)[C@H](CCCN=C(N)N)NC(=O)[C@H](CC(C)C)NC(=O)[C@@H](Cc1c[nH]c2ccccc12)NC(=O)[C@H](Cc1ccc(O)cc1)NC(=O)[C@H](CO)NC(=O)[C@H](Cc1ccc(O)cc1)NC(=O)CCc1ccc(Cl)cc1 ({Propanoyl(3-(4-Cl-Ph))}-YSY[dW]LRP-NHEt) | 0.076 nM
7 | CCNC(=O)[C@@H]1CCCN1C(=O)[C@H](CCCN=C(N)N)NC(=O)[C@H](CC(C)C)NC(=O)[C@@H](Cc1c[nH]c2ccccc12)NC(=O)[C@H](Cc1ccc(O)cc1)NC(=O)[C@H](CO)NC(=O)[C@@H](Cc1ccc(O)cc1)NC(=O)CCc1ccc(Cl)cc1 ({Propanoyl(3-(4-Cl-Ph))}-[dY]SY[dW]LRP-NHEt) | 0.018 nM
8 | CC(C)C[C@H](NC(=O)[C@@H](CCCCNC(=O)c1cccnc1)NC(=O)[C@H](Cc1ccc(O)cc1)N(C)C(=O)[C@H](CO)NC(=O)[C@@H](Cc1cccc2ccccc12)NC(=O)CCc1ccc(F)cc1)C(=O)N[C@@H](CCCCNC(C)C)C(=O)N1CCC[C@H]1C(=O)N[C@H](C)C(N)=O ({Propanoyl(3-(4-F-phenyl))}-[d1Nal]S[NMeY][dK](Nicotinoyl)L[Lys(iPr)]P[dA]-NH2) | 0.02 nM
